{
  "source": "ChEMBL document CHEMBL1123358",
  "about": "“Design and synthesis of sodium (beta R*, gamma S*)-4-[[3-(4-acetyl-3-hydroxy-2-propylphenoxy)propyl] thio]-gamma-hydroxy-beta-methylbenzenebutanoate: a novel, selective, and orally active receptor antagonist of leukotriene D4” (J Med Chem, 1986)",
  "key": {"Cavia porcellus [1]": {"test_system": "Cavia porcellus", "experiment": "In vivo activity against bronchoconstrictions induced by LTD4 (0.2 ug/kg, iv) in anesthetized guinea pig following id administration of compound", "type": "functional", "procedure,_shortened": "(§1)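 Anesthetized, artificially ventilated guinea pigs received a single intraduodenal dose, then iv LTD₄ (0.2 μg/kg) bronchoconstriction challenge. Effective dose is the minimum dose giving more than 50% inhibition of bronchoconstriction within 50 min after dosing, with the number of experiments in parentheses.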"}, "Cavia porcellus [2]": {"test_system": "Cavia porcellus", "experiment": "In vivo activity against bronchoconstrictions induced by LTD4 (0.2 ug/kg, iv) in anesthetized guinea pig following iv administration of compound", "type": "functional", "procedure,_shortened": "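Artificially ventilated, anesthetized guinea pigs were challenged with LTD₄ 0.2 μg/kg iv. Drug was given iv in cumulative doses, 5 min before each successive LTD₄ challenge. ED₅₀ is from one to two determinations, or mean ± SEM where repeated, with n in parentheses.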"}, "Cavia porcellus [3]": {"species": "Cavia porcellus", "experiment": "In vitro inhibition of responses induced by LTD4 in Isolated terminal guinea pig ileum segments at 0.1 ug/mL", "type": "functional", "procedure,_shortened": "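Terminal ileum segments (2.5 cm) in aerated Krebs-bicarbonate with atropine (10⁻⁶ M) and timolol maleate (0.5 μg/mL), held under 1 g passive force. After equilibration, submaximal control contractions to LTD₄ (0.3 ng/mL) were recorded. Test substance was given for 30 s, then the control LTD₄ concentration was re-added and tension was measured. Percent inhibition is at 0.1 μg/mL, mean ± SEM of three determinations.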"}, "[4]": {"molecular_target": "T1, Cysteinyl leukotriene receptor 1 (Cavia porcellus, UniProt Q2NNR5)", "T1 sequence (Q2NNR5 whole entry)": "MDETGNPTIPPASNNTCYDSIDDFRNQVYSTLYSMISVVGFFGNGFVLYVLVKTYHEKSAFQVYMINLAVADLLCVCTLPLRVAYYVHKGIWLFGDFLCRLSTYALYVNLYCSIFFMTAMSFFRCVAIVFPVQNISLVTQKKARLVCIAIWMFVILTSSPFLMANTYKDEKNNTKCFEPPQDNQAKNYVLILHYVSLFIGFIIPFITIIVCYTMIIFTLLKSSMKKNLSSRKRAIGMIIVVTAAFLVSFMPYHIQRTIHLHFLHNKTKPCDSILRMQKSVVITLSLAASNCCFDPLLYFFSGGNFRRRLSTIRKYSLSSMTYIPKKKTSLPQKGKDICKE", "experiment": "Compound was tested for inhibition of radioligand [3H]LTD4 binding to Cysteinyl leukotriene D4 receptor in guinea pig lung membranes", "type": "cell membranes, Membrane"}, "[5]": {"molecular_target": "T1, Cysteinyl leukotriene receptor 1", "experiment": "Compound was tested for inhibition of radioligand [3H]LTC4 binding to Cysteinyl leukotriene D4 receptor in guinea pig lung membranes", "type": "cell membranes, Membrane"}, "Cavia porcellus [6]": {"test_system": "Cavia porcellus", "experiment": "In vivo activity against bronchoconstrictions induced by LTD4 (0.2 ug/kg, iv) in anesthetized guinea pig administered intraduodenally at 5 mg/kg concentration of compound", "type": "functional", "conditions": "route intraduodenal", "procedure,_shortened": "as §1"}},
  "data": [
    {"smiles": "CCCc1c(OCCCOc2ccc(C(=O)CCC(=O)O)cc2F)ccc(C(C)=O)c1O", "values": [
      {"measurement": "ED", "setting": "Cavia porcellus [1]", "value": 10, "unit": "mg/kg"},
      {"measurement": "ED50", "setting": "Cavia porcellus [2]", "value": 1, "unit": "mg/kg"},
      {"measurement": "inhibition at 0.1 µg/mL", "setting": "Cavia porcellus [3]", "value": 81, "unit": "%"}
    ]},
    {"smiles": "CCCc1c(OCCCSc2ccc(CC(=O)O)cc2)ccc(C(C)=O)c1O", "values": [
      {"measurement": "ED", "setting": "Cavia porcellus [1]", "value": 10, "unit": "mg/kg"},
      {"measurement": "ED50", "setting": "Cavia porcellus [2]", "value": 1.3, "unit": "mg/kg"},
      {"measurement": "inhibition at 0.1 µg/mL", "setting": "Cavia porcellus [3]", "value": 65, "unit": "%"}
    ]},
    {"smiles": "CCCc1c(OCCCOc2ccc(C(=O)CCC(=O)O)cc2C)ccc(C(C)=O)c1O", "values": [
      {"measurement": "ED", "setting": "Cavia porcellus [1]", "value": ">10", "unit": "mg/kg"},
      {"measurement": "inhibition at 0.1 µg/mL", "setting": "Cavia porcellus [3]", "value": 53, "unit": "%"}
    ]},
    {"smiles": "CCCc1cc(C(=O)CCC(=O)O)ccc1SCCCOc1ccc(C(C)=O)c(O)c1CCC", "values": [
      {"measurement": "ED", "setting": "Cavia porcellus [1]", "value": 10, "unit": "mg/kg"},
      {"measurement": "ED50", "setting": "Cavia porcellus [2]", "value": 0.2, "unit": "mg/kg"},
      {"measurement": "inhibition at 0.1 µg/mL", "setting": "Cavia porcellus [3]", "value": 37, "unit": "%"}
    ]},
    {"smiles": "CCCc1c(OCCCSc2ccc(C(O)C(C)(C)CC(=O)[O-])cc2)ccc(C(C)=O)c1O.[Na+]", "note": "(centres undefined)", "values": [
      {"measurement": "ED", "setting": "Cavia porcellus [1]", "value": 5, "unit": "mg/kg"},
      {"measurement": "ED50", "setting": "Cavia porcellus [2]", "value": 0.5, "unit": "mg/kg"},
      {"measurement": "inhibition at 0.1 µg/mL", "setting": "Cavia porcellus [3]", "value": 45, "unit": "%"}
    ]},
    {"smiles": "CCCc1c(OCCCSc2ccc(C(=O)CCc3nnn[nH]3)cc2)ccc(C(C)=O)c1O", "values": [
      {"measurement": "ED", "setting": "Cavia porcellus [1]", "value": ">10", "unit": "mg/kg"},
      {"measurement": "ED50", "setting": "Cavia porcellus [2]", "value": 0.6, "unit": "mg/kg"},
      {"measurement": "inhibition at 0.1 µg/mL", "setting": "Cavia porcellus [3]", "value": 63, "unit": "%"}
    ]},
    {"smiles": "CCCc1c(OCC(O)COc2ccc3c(=O)cc(C(=O)O)oc3c2CCC)ccc(C(C)=O)c1O", "note": "(centres undefined) [FPL-55712]", "values": [
      {"measurement": "ED", "setting": "Cavia porcellus [1]", "value": ">10", "unit": "mg/kg"},
      {"measurement": "ED50", "setting": "Cavia porcellus [2]", "value": 0.1, "unit": "mg/kg"},
      {"measurement": "inhibition at 0.1 µg/mL", "setting": "Cavia porcellus [3]", "value": 83, "unit": "%"}
    ]},
    {"smiles": "CCCc1c(OCC(O)CSc2ccc(C(=O)CCC(=O)O)cc2F)ccc(C(C)=O)c1O", "note": "(centres undefined)", "values": [
      {"measurement": "ED", "setting": "Cavia porcellus [1]", "value": ">10", "unit": "mg/kg"},
      {"measurement": "ED50", "setting": "Cavia porcellus [2]", "value": 0.9, "unit": "mg/kg"},
      {"measurement": "inhibition at 0.1 µg/mL", "setting": "Cavia porcellus [3]", "value": 32, "unit": "%"}
    ]},
    {"smiles": "CCCc1c(OCCCOc2ccc(C(=O)CCC(=O)O)cc2)ccc(C(C)=O)c1O", "values": [
      {"measurement": "ED", "setting": "Cavia porcellus [1]", "value": 5, "unit": "mg/kg"},
      {"measurement": "ED50", "setting": "Cavia porcellus [2]", "value": 1.1, "unit": "mg/kg"},
      {"measurement": "inhibition at 0.1 µg/mL", "setting": "Cavia porcellus [3]", "value": 49, "unit": "%"}
    ]},
    {"smiles": "CCCc1c(OCCCSc2ccc(C(O)[C@@H](C)CC(=O)[O-])cc2)ccc(C(C)=O)c1O.[Na+]", "note": "(some centres undefined)", "values": [
      {"measurement": "Ki", "setting": "[4]", "value": 0.4, "unit": "µM"},
      {"measurement": "Ki", "setting": "[5]", "value": 8.6, "unit": "µM"},
      {"measurement": "ED", "setting": "Cavia porcellus [1]", "value": 5, "unit": "mg/kg"},
      {"measurement": "ED50", "setting": "Cavia porcellus [2]", "value": 0.26, "unit": "mg/kg"},
      {"measurement": "inhibition at 0.1 µg/mL", "setting": "Cavia porcellus [3]", "value": 73, "unit": "%"},
      {"measurement": "inhibition in vivo at 5 mg/kg", "setting": "Cavia porcellus [6]", "value": "> 50", "unit": "%"}
    ]},
    {"smiles": "CCCc1c(OCCCSc2ccc(C(O)C(C)CC(=O)[O-])cc2)ccc(C(C)=O)c1O.[Na+]", "note": "(centres undefined)", "values": [
      {"measurement": "ED", "setting": "Cavia porcellus [1]", "value": ">10", "unit": "mg/kg"},
      {"measurement": "ED50", "setting": "Cavia porcellus [2]", "value": 1.5, "unit": "mg/kg"},
      {"measurement": "inhibition at 0.1 µg/mL", "setting": "Cavia porcellus [3]", "value": 62, "unit": "%"}
    ]},
    {"smiles": "CCCc1c(OCCCSc2ccc(C(=O)CCC(=O)O)cc2)ccc(C(C)=O)c1O", "values": [
      {"measurement": "ED", "setting": "Cavia porcellus [1]", "value": 10, "unit": "mg/kg"},
      {"measurement": "ED50", "setting": "Cavia porcellus [2]", "value": 1.1, "unit": "mg/kg"},
      {"measurement": "inhibition at 0.1 µg/mL", "setting": "Cavia porcellus [3]", "value": 63, "unit": "%"}
    ]},
    {"smiles": "CCCc1c(OCCCSc2ccc(C(O)CCC(=O)O)cc2)ccc(C(C)=O)c1O", "note": "(centres undefined)", "values": [
      {"measurement": "ED", "setting": "Cavia porcellus [1]", "value": 10, "unit": "mg/kg"},
      {"measurement": "ED50", "setting": "Cavia porcellus [2]", "value": 0.5, "unit": "mg/kg"},
      {"measurement": "inhibition at 0.1 µg/mL", "setting": "Cavia porcellus [3]", "value": 65, "unit": "%"}
    ]},
    {"smiles": "CCCc1c(OCCCSc2ccc(C(=O)CCC(=O)O)cc2F)ccc(C(C)=O)c1O", "values": [
      {"measurement": "ED", "setting": "Cavia porcellus [1]", "value": 10, "unit": "mg/kg"},
      {"measurement": "ED50", "setting": "Cavia porcellus [2]", "value": 1.1, "unit": "mg/kg"},
      {"measurement": "inhibition at 0.1 µg/mL", "setting": "Cavia porcellus [3]", "value": 82, "unit": "%"}
    ]}
  ]
}
